Data as given in paper PMC5624507 (Advanced functional materials, 2017).
Bridge positions count the residues as written; N and C are the ends. Peptide text beside a SMILES is read from it.

Experiments:
[1] = physiological solutions; cited from earlier work
CD13 (aminopeptidase N) = CD13 (aminopeptidase N) (Homo sapiens, UniProt P15144); experiment: CD13 enzyme inhibition / steady-state enzyme kinetic analysis; type: biochemical; settings: for effect of glycine N-methylation of the named peptide on CD13 inhibition: methylated vs non-methylated peptide; for inhibition model (affected Km, but not Vmax of CD13): steady-state kinetics, double reciprocal plot
In short: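 Enzyme inhibition was run with methylated and non-methylated peptides. IC50 is the peptide concentration inhibiting 50% of activity, from independent experiments each in duplicate. For steady-state kinetics, initial velocity was measured across varied substrate and peptide amounts and plotted as V versus substrate and as double-reciprocal plots. Ki came from two independent experiments (mean ± SE).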

αvβ3 integrin = αvβ3 integrin (Homo sapiens, UniProt P05106+P06756); experiment: Integrin binding assay; settings: after 16 h of incubation in 0.1 M ammonium bicarbonate pH 8.5, 37 °C; competitive ELISA
[2] = tested on: CD13+ endothelial cells (HUVEC); experiment: Binding of peptide-Qdot605 nanoparticles to cultured HUVEC; type: cell-based, human; settings: peptide coupled to Qdot605 fluorescent nanoparticles, 6 nM, 2 h
In short: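 The control was nanoparticles activated with sulfo-SMCC but lacking peptide. Cell-bound Qdots (red) were imaged by fluorescence microscopy at 400X, with DAPI nuclear counterstain.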

[3] = type: physicochemical; settings: 37 °C, 0.1 M ammonium bicarbonate, pH 8.5, 16 or 42 h
CD13 = CD13 (Homo sapiens, UniProt P15144); experiment: MS analysis of peptides after incubation with CD13; type: biochemical; settings: 40 min incubation with CD13, peptide 30 µM
In short: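 Peptides were incubated with or without CD13 (the no-enzyme incubation served as control), then analysed by MS.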

Row | Compound | half-life (deamidation) [1] [h] | effect of glycine N-methylation of the named peptide on CD13 inhibition (CD13 (aminopeptidase N)) | binding to αvβ3 integrin after incubation (αvβ3 integrin) | binding to CD13+ endothelial cells (HUVEC) [2] | Ki (CD13 (aminopeptidase N)) [µM] | inhibition model (affected Km, but not Vmax of CD13) (CD13 (aminopeptidase N)) | asparagine deamidation (change of molecular mass by MS) [3] | change in molecular mass upon incubation with CD13 (peptide cleavage) (CD13)
1 | CNGRCG | 3 to 5 | – | – | – | – | – | – | –
2 | cyclo(CNGRGG) [N3] | – | reduction of inhibitory potency | could bind | – | – | – | – | –
3 | N=C(N)NCCC[C@@H]1NC(=O)CNC(=O)[C@H](CC(N)=O)NC(=O)CNC(=O)[C@H](CS)NC(=O)CNC1=O [N1, c[CGNGRG]] (cyclo(CGNGRG)) | – | did not impair CD13 binding | could bind | could bind | 12.4 ± 5.4 | competitive inhibition | complete deamidation | No change
4 | N=C(N)NCCC[C@@H]1NC(=O)CNC(=O)[C@H](CC(N)=O)NC(=O)[C@@H](N)CSSC[C@@H](C(=O)O)NC1=O [CNGRC, reference compound] (H-CNGRC-OH; disulfide 1-5; N-terminus and C-terminus assumed) | – | – | – | – | 134 ± 28 | competitive inhibition | – | –
